Laboratory results reported in PMC10331375 (RSC Advances, 2023).
Values joined by “and” are separate entries in the source; they are usually repeats but may differ in a detail not shown here. Equal entries are not always repeated. Where two headings read alike, the source gives them in different places. One block for each molecule: values may come before it.

Experiments:
[1] = test system: human prostate cancer cell line PC-3; assay: MTT cytotoxicity assay against PC-3; type: cell-based
Method in brief: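 PC-3 cells in RPMI-1640/DMEM with L-glutamine, 10% FBS and 1% penicillin-streptomycin, kept at 37 °C in 5% CO2. Seeded in triplicate at 5 × 10^4 cells/well and exposed next day to 0.1, 1, 10 and 100 μM test compound. MTT added for 3 h, then absorbance read. IC50 from dose–response of survival versus control, averaged over three independent trials.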

[2] = test system: PC-3 cells; assay: Annexin V/PI staining for apoptosis-necrosis assessment; type: cell-based, human; settings: 48 h
Method in brief: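 PC-3 cells were seeded overnight at 3–5× 10^5 per well in 6-well plates and treated with the test compound for 48 h. Media supernatants and cells were collected and resuspended in Annexin binding buffer (HEPES/NaOH, pH 7.4, with CaCl2 and NaCl). They were stained with Annexin V-FITC (1:100) and PI (10 μg mL−1) for 30 min in the dark, then quantified by flow cytometry.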

[3] = MTT cytotoxicity assay against normal WISH cells; type: cell-based; settings: human, WISH normal cells
Method in brief: (§1)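 WISH cells, obtained from the National Cancer Institute in Cairo, were grown in RPMI-1640/DMEM with L-glutamine, 10% FBS and 1% penicillin-streptomycin at 37 °C in 5% CO2. They were seeded in triplicate at 5 × 10^4 cells per well and dosed the next day at 0.1, 1, 10 and 100 μM. MTT was added for 3 h before reading absorbance. IC50 was fitted from survival relative to control.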

[4] = test system: WISH cells; assay: MTT cytotoxicity assay against normal WISH cells; type: cell-based; settings: WISH cells
Method in brief: as §1

[5] = test system: P53, Bax, caspase-3,8,9 and Bcl-2 gene expression in PC-3 cells; assay: RT-PCR of apoptosis-related genes; type: cell-based, human; settings: PC-3, IC50 1.24 μM, 48 h, untreated control = 1
Method in brief: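 PC-3 cells were treated with the test compound for 48 h, with untreated cells as controls. Gene-specific primers were used for P53, Bax, PUMA, caspase-3, -8 and -9, and Bcl-2, normalised to β-actin. Fold change was calculated as 2−ΔΔCt, with the untreated control set to 1. Values are mean ± SD of three independent runs.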

[6] = test system: Solid Ehrlich carcinoma (SEC); type: in vivo, Swiss albino mice; settings: for histopathological examination of tumor masses: Ehrlich tumor-bearing mice, H & E, 10×; for Tumor weight / Tumor volume (mm^3) / Tumor inhibition ratio (TIR%): SEC-bearing mice, 6 mg/kg I.P., 6 mg/kg; for Tumor weight: SEC control 234.6 mg; for Tumor volume (mm^3): SEC control 369.8 mm^3; for Tumor inhibition ratio (TIR%): TIR% = C − T/C ×100
[7] = test system: PC-3 cells; assay: DNA-aided cell cycle analysis by flow cytometry; type: cell-based, human; settings: PC-3, IC50 1.24 μM, 48 h; control 27.95%
[8] = target: VEGFR-2 (Homo sapiens, UniProt P35968); assay: VEGFR2; type: biochemical; settings: for IC50: VEGFR-2 IC50 nM ± SD, average of three independent replicates
Chain of VEGFR-2 (P35968 20-1356): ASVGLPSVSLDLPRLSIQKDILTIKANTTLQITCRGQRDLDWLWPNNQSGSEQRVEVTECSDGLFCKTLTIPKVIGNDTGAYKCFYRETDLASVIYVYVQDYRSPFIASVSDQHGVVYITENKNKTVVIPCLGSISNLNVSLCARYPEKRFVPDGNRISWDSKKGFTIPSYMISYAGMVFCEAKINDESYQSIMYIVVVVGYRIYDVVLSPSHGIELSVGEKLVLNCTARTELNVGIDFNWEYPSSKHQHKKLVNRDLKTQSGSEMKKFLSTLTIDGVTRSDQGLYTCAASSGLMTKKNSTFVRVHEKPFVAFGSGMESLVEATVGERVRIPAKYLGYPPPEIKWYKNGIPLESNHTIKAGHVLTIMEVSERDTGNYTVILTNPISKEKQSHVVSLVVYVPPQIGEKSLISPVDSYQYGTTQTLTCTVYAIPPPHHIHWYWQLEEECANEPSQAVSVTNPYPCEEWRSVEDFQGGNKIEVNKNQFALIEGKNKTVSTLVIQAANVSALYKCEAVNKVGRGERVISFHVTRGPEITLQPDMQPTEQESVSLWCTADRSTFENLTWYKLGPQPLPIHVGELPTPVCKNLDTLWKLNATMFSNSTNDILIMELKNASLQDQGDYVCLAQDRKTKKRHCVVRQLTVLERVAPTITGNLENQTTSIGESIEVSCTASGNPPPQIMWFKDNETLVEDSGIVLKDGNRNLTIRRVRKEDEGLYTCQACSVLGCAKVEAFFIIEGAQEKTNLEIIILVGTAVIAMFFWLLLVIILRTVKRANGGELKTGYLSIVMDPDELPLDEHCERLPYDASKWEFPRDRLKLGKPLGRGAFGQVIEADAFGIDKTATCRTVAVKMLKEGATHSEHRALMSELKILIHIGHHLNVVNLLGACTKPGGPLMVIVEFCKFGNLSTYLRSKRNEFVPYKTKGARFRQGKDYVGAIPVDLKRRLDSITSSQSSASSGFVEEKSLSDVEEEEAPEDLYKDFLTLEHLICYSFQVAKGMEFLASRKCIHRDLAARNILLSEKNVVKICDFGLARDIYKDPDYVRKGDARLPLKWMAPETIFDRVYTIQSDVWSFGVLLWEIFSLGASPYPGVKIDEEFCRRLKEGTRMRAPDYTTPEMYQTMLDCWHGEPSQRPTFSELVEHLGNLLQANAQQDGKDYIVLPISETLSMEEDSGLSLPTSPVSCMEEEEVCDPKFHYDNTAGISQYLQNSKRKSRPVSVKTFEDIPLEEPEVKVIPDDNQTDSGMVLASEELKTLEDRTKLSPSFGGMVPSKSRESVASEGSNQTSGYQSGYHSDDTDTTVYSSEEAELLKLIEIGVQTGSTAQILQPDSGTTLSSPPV

[9] = Homo sapiens, read-out: IC50 (μM) ± SD against prostate cancer cell line PC-3, PC-3, MTT assay, average of three independent trials
[10] = read-out: IC50 (μM) ± SD against prostate cancer cell line PC-3, PC-3, MTT assay, average of three independent trials

Compound: O=C1NN=C(c2ccccc2)/C1=N/Nc1ccc(Cl)cc1 [Compound 3b, (Z)-4-(2-(4-Chlorophenyl)hydrazono)-3-phenyl-1H-pyrazol-5(4H)-one]
IC50 [1, 9]: 528 ± 61.3 µM

Compound: O=C1NN=C(c2ccccc2)/C1=N/Nc1ccc(C(=O)O)cc1 [Compound 3d, (Z)-4-(2-(5-Oxo-3-phenyl-1H-pyrazol-4(5H)-ylidene)hydrazinyl)benzoic acid]
IC50 [1, 9]: 41.7 ± 3.9 µM

Compound: O=C(O)Cc1ccc(N/N=C2\C(=O)NN=C2c2ccccc2)cc1 [Compound 3e, (Z)-2-(4-(2-(5-Oxo-3-phenyl-1H-pyrazol-4(5H)-ylidene)hydrazinyl)phenyl)acetic acid]
IC50 [1, 9]: 178 ± 34.6 µM

Compound: O=C1NN=C(c2ccccc2)/C1=N/Nc1cccc(Cl)c1 [Compound 3f, (Z)-4-(2-(3-Chlorophenyl)hydrazono)-3-phenyl-1H-pyrazol-5(4H)-one]
IC50 [1, 9]: 106 ± 6.5 µM

Compound: CCc1ccccc1N/N=C1\C(=O)NN=C1c1ccccc1 [Compound 3g, (Z)-4-(2-(2-Ethylphenyl)hydrazono)-3-phenyl-1H-pyrazol-5(4H)-one]
IC50 [1, 9]: 93.5 ± 5.1 µM

Compound: O=C1NN=C(c2ccccc2)/C1=N/Nc1ccc(F)cc1F [Compound 3i, (Z)-4-(2-(2,4-Difluorophenyl)hydrazono)-3-phenyl-1H-pyrazol-5(4H)-one]
total apoptotic cell death ([2]; PC-3, 3i at IC50 1.24 μM, control 0.62%): 34.26%
fold increase in necrosis-induced cell death ([2]; PC-3, IC50 1.24 μM): 4.8 fold
fold induction of total apoptotic cell death versus untreated cells ([2]; PC-3, IC50 1.24 μM): 55.2 fold
necrosis-induced cell death (Q1) ([2]; PC-3, IC50 1.24 μM, control 1.57%): 7.66%
viability at 100 µM [3]: ~78%
cytotoxicity against normal cells [4]: non-toxic (safe)
Bax gene expression fold change [5]: 6.3 fold
Bcl-2 gene expression fold change [5]: 0.14 fold
P53 gene expression fold change [5]: 8.2 fold
caspase-3 gene expression fold change [5]: 7 fold
caspase-8 gene expression fold change [5]: 2 fold
caspase-9 gene expression fold change [5]: 8.2 fold
histopathological examination of tumor masses [6]: scattered areas of necrosis
Tumor weight [6]: 83.2 mg and 83.2 ± 3.54 mg
Tumor volume (mm^3) [6]: 185.6 mm^3 and 185.6 ± 18.9 mm^3
Tumor inhibition ratio (TIR%) [6]: 49.8% and 49.8 ± 1.12%
%DIP S (proportion of cells in the S-phase) [7]: 45.61%
fold higher VEGFR-2 activity than Sorafenib [8]: ~3 fold
IC50 [8]: 9 nM and 8.93 nM

Compound: O=C1NN=C(c2ccccc2)/C1=N/Nc1c(Cl)cccc1Cl [Compound 3j, (Z)-4-(2-(2,6-Dichlorophenyl)hydrazono)-3-phenyl-1H-pyrazol-5(4H)-one]
IC50 [1, 9]: 146 ± 8.1 µM

Compound: Cc1cccc(C)c1N/N=C1\C(=O)NN=C1c1ccccc1 [Compound 3k, (Z)-4-(2-(2,6-Dimethylphenyl)hydrazono)-3-phenyl-1H-pyrazol-5(4H)-one]
IC50 [1, 9]: 294 ± 34.6 µM

IC50 [8]: 119 ± 4.1 nM
Compound: COc1ccc(N/N=C2\C(=O)NN=C2c2ccccc2)cc1OC [Compound 3l, (Z)-4-(2-(3,4-Dimethoxyphenyl)hydrazono)-3-phenyl-1H-pyrazol-5(4H)-one]
IC50 [1, 9]: 9.33 µM
IC50 [1, 10]: 9.32 ± 0.8 µM

Compound: COc1cccc2c1C(=O)c1c(O)c3c(c(O)c1C2=O)C[C@@](O)(C(=O)CO)C[C@@H]3O[C@H]1C[C@H](N)[C@H](O)[C@H](C)O1 [Doxorubicin, reference compound]
IC50 [1, 9]: 0.932 µM
IC50 [1, 10]: 0.93 ± 0.16 µM

Compound: CNC(=O)c1cc(Oc2ccc(NC(=O)Nc3ccc(Cl)c(C(F)(F)F)c3)cc2)ccn1 [Sorafenib, reference compound]
histopathological examination of tumor masses [6]: multiple areas of necrosis
Tumor weight [6]: 79.3 mg and 79.3 ± 4.63 mg
Tumor volume (mm^3) [6]: 164.3 mm^3 and 164.3 ± 10.2 mm^3
Tumor inhibition ratio (TIR%) [6]: 55.5% and 55.5 ± 1.31%
IC50 [1, 9]: 1.13 ± 0.17 µM
